Laboratory results reported in ChEMBL document CHEMBL1799931, “Synthesis, evaluation and metabolic studies of radiotracers containing a 4-(4-[18F]-fluorobenzyl)piperidin-1-yl moiety for the PET imaging of NR2B NMDA receptors” (Eur J Med Chem, 2011).

Experiments:
[1] = target: T1, Glutamate NMDA receptor; GRIN1/GRIN2B (Homo sapiens, UniProt Q05586+Q13224); assay: Antagonist activity against NR1a/NR2B receptor transfected in human HEK293 cells assessed as inhibition of NMDA-induced Ca2+ influx; type: functional, cell-based
[2] = target: Glutamate NMDA receptor; GRIN1/GRIN2A (Homo sapiens) (UniProt Q05586+Q12879); assay: Antagonist activity against NR1a/NR2A receptor transfected in human HEK293 cells assessed as inhibition of NMDA-induced Ca2+ influx at 10 uM; type: functional, cell-based
Summary of the method: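 HEK293 cells co-transfected 1:1 with NR1-1a plus NR2A-GFP or NR2B-GFP, D-APV (100 µM) after transfection, used at 24 h. Cells loaded with Fura-2/AM 45 min at 37 °C, then held in HBBSS with glycine, pH 7.45, at room temperature under perfusion. NMDA 100 µM for 30 s; ligands applied 60 s before and during.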

[3] = target: T1, Glutamate NMDA receptor; GRIN1/GRIN2B; assay: Displacement of [3H]-Ro-256981 from recombinant NR1/NR2B receptor; type: protein-complex assay
Plasma = assay: Metabolic stability of the compound in rat plasma after 30 mins; type: ADME, cell-free; settings: 0.5 h
Summary of the method: (§1)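 Rat plasma or liver homogenate (0.450 mL) spiked with ligand at 5-200 mg/L. Samples were deproteinized with acetonitrile immediately or after 30 min at 37 °C, then analysed by HPLC in triplicate injections.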

Liver = assay: Metabolic stability of the compound in rat liver homogenate after 30 mins; type: ADME, tissue-based; settings: tissue homogenate, 0.5 h; summary of the method: as §1
[4] = target: T1, Glutamate NMDA receptor; GRIN1/GRIN2B; assay: Antagonist activity at human NR1a/NR2B receptor expressed in mouse fibroblast LMTK cells assessed as inhibition of Glu/Gly induced Ca2+ influx; type: functional, cell-based
Mus musculus = assay: Analgesic activity in po dosed mouse assessed as licking behavior measured after 20 to 25 mins by formalin test; type: functional, organism-based
[5] = Inhibition of alpha-adrenergic receptor
[6] = target: Voltage-gated inwardly rectifying potassium channel KCNH2 (Homo sapiens, UniProt Q12809); assay: Inhibition of human ERG potassium channel
Voltage-gated inwardly rectifying potassium channel KCNH2, sequence (Q12809 whole entry): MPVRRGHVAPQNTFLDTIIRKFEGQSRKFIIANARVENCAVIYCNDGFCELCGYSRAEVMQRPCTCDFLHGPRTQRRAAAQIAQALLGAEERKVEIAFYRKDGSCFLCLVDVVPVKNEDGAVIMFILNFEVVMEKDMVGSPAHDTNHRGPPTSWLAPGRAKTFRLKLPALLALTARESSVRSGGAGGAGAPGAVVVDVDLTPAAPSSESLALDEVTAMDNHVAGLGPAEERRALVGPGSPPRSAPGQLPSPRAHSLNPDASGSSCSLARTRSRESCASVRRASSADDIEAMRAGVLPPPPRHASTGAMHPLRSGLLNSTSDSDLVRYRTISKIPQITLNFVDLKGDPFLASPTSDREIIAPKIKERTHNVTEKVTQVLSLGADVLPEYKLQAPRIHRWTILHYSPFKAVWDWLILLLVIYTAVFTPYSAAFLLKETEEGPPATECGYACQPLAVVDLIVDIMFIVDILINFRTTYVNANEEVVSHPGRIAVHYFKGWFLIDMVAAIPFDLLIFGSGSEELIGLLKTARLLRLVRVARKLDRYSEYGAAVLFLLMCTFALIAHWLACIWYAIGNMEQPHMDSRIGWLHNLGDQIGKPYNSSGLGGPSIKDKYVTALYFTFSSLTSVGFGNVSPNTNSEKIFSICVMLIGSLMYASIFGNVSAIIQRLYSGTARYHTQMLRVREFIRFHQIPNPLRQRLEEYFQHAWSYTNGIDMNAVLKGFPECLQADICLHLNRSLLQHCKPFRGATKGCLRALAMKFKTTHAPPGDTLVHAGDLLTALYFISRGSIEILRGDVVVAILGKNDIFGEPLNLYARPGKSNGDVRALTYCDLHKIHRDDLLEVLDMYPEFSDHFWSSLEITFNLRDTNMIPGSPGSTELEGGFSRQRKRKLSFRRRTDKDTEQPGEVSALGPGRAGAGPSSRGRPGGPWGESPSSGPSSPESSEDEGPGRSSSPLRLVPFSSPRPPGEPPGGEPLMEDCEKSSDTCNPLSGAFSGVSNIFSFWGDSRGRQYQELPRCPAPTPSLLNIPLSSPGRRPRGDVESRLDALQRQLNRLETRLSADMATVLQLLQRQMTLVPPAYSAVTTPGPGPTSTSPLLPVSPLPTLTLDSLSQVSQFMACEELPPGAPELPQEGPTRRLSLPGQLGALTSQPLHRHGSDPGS

T1 sequence (Q13224 whole entry, other chains not shown): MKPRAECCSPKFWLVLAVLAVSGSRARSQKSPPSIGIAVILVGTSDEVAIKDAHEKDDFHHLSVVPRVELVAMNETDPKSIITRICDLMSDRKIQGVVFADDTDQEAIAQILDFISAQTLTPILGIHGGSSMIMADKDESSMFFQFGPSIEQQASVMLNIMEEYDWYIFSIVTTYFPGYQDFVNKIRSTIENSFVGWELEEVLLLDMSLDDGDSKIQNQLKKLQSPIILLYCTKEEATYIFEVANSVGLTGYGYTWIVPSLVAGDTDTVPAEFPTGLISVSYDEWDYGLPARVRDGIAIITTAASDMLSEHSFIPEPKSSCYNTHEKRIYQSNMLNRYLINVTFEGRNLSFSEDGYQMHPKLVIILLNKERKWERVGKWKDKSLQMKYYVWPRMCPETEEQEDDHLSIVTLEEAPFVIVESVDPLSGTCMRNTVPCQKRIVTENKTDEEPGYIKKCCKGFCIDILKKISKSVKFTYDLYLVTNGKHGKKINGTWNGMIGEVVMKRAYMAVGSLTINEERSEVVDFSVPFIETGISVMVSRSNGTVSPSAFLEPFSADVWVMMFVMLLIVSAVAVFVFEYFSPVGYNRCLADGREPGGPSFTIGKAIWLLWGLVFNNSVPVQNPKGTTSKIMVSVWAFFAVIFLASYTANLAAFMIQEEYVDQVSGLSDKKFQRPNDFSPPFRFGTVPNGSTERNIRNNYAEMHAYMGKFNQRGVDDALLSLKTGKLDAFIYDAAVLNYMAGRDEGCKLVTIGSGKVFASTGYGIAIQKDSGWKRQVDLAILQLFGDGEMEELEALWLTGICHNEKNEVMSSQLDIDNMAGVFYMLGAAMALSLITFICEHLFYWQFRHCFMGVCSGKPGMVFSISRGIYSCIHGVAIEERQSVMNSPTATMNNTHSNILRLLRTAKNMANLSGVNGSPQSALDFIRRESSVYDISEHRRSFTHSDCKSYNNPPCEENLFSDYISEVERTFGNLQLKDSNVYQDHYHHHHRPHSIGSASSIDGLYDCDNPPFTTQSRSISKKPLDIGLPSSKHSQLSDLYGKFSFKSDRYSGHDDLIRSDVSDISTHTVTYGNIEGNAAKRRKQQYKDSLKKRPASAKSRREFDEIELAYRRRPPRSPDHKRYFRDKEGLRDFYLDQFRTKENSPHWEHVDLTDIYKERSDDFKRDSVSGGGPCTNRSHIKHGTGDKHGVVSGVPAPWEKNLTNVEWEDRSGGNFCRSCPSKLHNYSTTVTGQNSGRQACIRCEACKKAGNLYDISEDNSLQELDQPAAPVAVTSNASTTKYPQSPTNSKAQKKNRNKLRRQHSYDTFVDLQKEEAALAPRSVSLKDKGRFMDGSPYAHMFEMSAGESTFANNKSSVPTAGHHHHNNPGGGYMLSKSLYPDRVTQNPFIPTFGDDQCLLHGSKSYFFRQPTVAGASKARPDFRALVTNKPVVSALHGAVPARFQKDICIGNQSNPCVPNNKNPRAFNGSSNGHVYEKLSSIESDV

Row | IC50 [1] [nM] | inhibition [2] [%] | Structure (SMILES) | further results
1 | 840 | 13.2 | O=C(Nc1ccc2[nH]c(=O)sc2c1)C(=O)N1CCC(Cc2ccc(F)cc2)CC1 | 
2 | 69.9 |  | O=C(Nc1ccc2[nH]c(=O)oc2c1)C(=O)N1CCC(Cc2ccc(F)cc2)CC1 [RADIPRODIL] | IC50 [3]: 6 nM; Stability (Plasma): Stable; Stability (Liver): Stable
3 |  | 22.3 | CC(C(O)c1ccc(O)cc1)N1CCC(Cc2ccccc2)CC1 (stereo not given) | 
4 | 50.3 |  | CS(=O)(=O)Nc1ccc2nc(CN3CCC(Cc4ccccc4)CC3)[nH]c2c1 | IC50 [4]: 1.4 nM
5 |  |  | O=C(Nc1ccc2[nH]c(=O)[nH]c2c1)C(=O)N1CCC(Cc2ccccc2)CC1 | IC50 [3]: 8 nM
6 | 830 | 14.5 | O=C1Cc2cc(NC(=O)C(=O)N3CCC(Cc4ccc(F)cc4)CC3)ccc2N1 | 
7 |  |  | Cc1ccc(CC2CCN(C(=O)C(=O)Nc3ccc4c(c3)CC(=O)N4)CC2)cc1 | ED50 (Mus musculus): 0.5 mg/kg
8 | 47.3 | 10.5 | Oc1ccc2[nH]c(CN3CCC(Cc4ccc(F)cc4)CC3)nc2c1 | IC50 [5]: 620 nM; IP [6]: 500 nM; Stability (Plasma): Stable; Stability (Liver): Stable
9 | 57.7 |  | CS(=O)(=O)Nc1ccc2[nH]c(CN3CCC(Cc4ccc(F)cc4)CC3)nc2c1 | 
